According to ChEMBL document CHEMBL3414477, “Synthesis, biological investigation and molecular docking study of N-malonyl-1,2-dihydroisoquinoline derivatives as brain specific and shelf-stable MAO inhibitors” (Eur J Med Chem, 2015):
Blank lines part the entries; values can stand above or below the molecule they belong to.

Assays:
Bos taurus = species: Bos taurus; experiment: Selectivity index, ratio of IC50 for bovine brain mitochondria MAO-B to IC50 for bovine brain mitochondria MAO-A
In short: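 Bovine brain mitochondria (6 mg/mL suspension) in 0.25 M phosphate buffer, pH 7.4, were used with 0.1 mM clorgyline or L-deprenyl to isolate MAO-A or MAO-B. Compounds at five concentrations in propylene glycol were preincubated for 20 min, then 2.5 mM kynuramine was added for 60 min at 37 °C. The reaction was stopped with perchloric acid, made alkaline with NaOH and read fluorimetrically in duplicate. IC50 was reported, and SI = MAO-B IC50 / MAO-A IC50.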

[1] = target: T1, Amine oxidase [flavin-containing] A (Bos taurus, UniProt P21398); experiment: Inhibition of bovine brain mitochondria MAO-A by spectrofluorimetry
T1 sequence (P21398 whole entry): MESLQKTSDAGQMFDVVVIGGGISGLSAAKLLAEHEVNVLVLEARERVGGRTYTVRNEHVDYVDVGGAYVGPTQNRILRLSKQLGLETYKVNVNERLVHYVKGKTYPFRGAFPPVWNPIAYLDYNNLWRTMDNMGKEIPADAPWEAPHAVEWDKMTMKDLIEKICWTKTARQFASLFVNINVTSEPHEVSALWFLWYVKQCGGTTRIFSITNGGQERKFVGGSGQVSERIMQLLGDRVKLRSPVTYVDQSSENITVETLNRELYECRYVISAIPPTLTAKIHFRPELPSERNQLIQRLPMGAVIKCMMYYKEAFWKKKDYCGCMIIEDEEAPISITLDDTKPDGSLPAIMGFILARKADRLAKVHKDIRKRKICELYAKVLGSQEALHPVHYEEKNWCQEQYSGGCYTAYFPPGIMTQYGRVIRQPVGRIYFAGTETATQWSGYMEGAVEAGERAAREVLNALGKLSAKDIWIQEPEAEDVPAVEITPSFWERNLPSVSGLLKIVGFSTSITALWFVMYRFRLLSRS

[2] = target: T2, Amine oxidase [flavin-containing] B (Bos taurus, UniProt P56560); experiment: Inhibition of bovine brain mitochondria MAO-B by spectrofluorimetry
T2 sequence (P56560 whole entry): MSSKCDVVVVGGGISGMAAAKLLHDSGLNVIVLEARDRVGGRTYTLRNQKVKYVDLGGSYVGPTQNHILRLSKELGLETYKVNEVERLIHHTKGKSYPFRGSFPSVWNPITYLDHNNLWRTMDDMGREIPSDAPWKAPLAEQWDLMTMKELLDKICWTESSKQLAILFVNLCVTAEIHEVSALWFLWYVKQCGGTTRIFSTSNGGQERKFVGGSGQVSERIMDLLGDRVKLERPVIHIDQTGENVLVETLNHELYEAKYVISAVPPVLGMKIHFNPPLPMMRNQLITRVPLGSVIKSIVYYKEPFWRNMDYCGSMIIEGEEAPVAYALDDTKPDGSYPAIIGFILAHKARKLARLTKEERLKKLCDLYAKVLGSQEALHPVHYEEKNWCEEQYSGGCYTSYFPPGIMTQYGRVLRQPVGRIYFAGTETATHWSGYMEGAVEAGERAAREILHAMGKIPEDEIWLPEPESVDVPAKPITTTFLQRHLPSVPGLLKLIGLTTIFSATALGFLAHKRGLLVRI

[3] = Chemical stability of the compound in 10% methanolic silver nitrate assessed as apparent pseudo first order rate constant of disappearance by reverse-phase HPLC analysis; format: physicochemical
In short: (§1)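 Reagents were 10% methanolic silver nitrate or 30% aqueous hydrogen peroxide. The compound and its metabolites were measured by a validated reverse-phase HPLC method. Pseudo first order disappearance was fitted by linear regression of ln peak area against time, and t1/2 was derived from the rate constant.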

[4] = Chemical stability of the compound in 30% aqueous hydrogen peroxide assessed as apparent pseudo first order rate constant of disappearance by reverse-phase HPLC analysis; format: physicochemical; conditions: buffer; in short: as §1
[5] = Chemical stability of the compound in 10% methanolic silver nitrate assessed as half life by reverse-phase HPLC analysis; format: physicochemical; in short: as §1
[6] = Chemical stability of the compound in 30% aqueous hydrogen peroxide assessed as half life by reverse-phase HPLC analysis; format: physicochemical; in short: as §1
[7] = Shelf-life stability of the compound in phosphate buffer at pH 7.4 assessed as apparent pseudo first order rate constant of disappearance by reverse-phase HPLC analysis; format: physicochemical
In short: (§2)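 1 mL of freshly prepared 2 × 10^-4 M methanolic solution (stock) was added to 5 mL of 0.2 M phosphate buffer, pH 5.8 or 7.4, at about 37 °C. Tubes were kept in the dark for 3 days and sampled at 5, 180, 1880 and 2440 min for reverse-phase HPLC. The rate constant came from linear regression of ln peak area against time, and t1/2 was derived from it.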

[8] = Shelf-life stability of the compound in phosphate buffer at pH 5.8 assessed as apparent pseudo first order rate constant of disappearance by reverse-phase HPLC analysis; format: physicochemical; in short: as §2
[9] = Shelf-life stability of the compound in phosphate buffer at pH 7.4 assessed as half life by reverse-phase HPLC analysis; format: physicochemical; in short: as §2
[10] = Shelf-life stability of the compound in phosphate buffer at pH 5.8 assessed as half life by reverse-phase HPLC analysis; format: physicochemical; in short: as §2
Plasma = experiment: Stability of the compound in 80% mouse plasma assessed as apparent pseudo first order rate constant of disappearance by reverse-phase HPLC analysis; format: ADME, cell-free
In short: (§3)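 Heparinized mouse blood was spun at 4000 rpm for 20 min, and the plasma was diluted to 80% with 0.2 M phosphate buffer, pH 7.4, then prewarmed at 37 °C. Methanolic compound solution (2 × 10^-4 M stock) was added and the mix held at 37 °C. Samples were taken at 5–240 min, quenched in ice-cold methanol, frozen, centrifuged and run on HPLC. Rate came from ln peak area versus time (n = 5), and t1/2 was derived.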

Brain [11] = experiment: Stability of the compound in 20% rabbit brain homogenate assessed as apparent pseudo first order rate constant of disappearance by reverse-phase HPLC analysis; format: ADME, tissue-based, Oryctolagus cuniculus
In short: (§4)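 Rabbit brains were homogenized in 4 volumes of ice-cold isotonic 0.2 M phosphate buffer, pH 7.4, giving a 20% homogenate that was equilibrated at 37 °C. Methanolic compound solution (2 × 10^-4 M stock) was added and the mix held at 37 °C. Samples were taken at 5, 60, 120, 180 and 240 min, quenched in ice-cold methanol, frozen, centrifuged and run on HPLC. The pseudo first order rate came from ln peak area versus time (n = 5), and t1/2 was derived.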

[12] = Stability of the compound in 80% mouse plasma assessed as half life by reverse-phase HPLC analysis; format: ADME, cell-free; in short: as §3
[13] = Stability of the compound in 20% rabbit brain homogenate assessed as half life by reverse-phase HPLC analysis; format: ADME, tissue-based, Oryctolagus cuniculus; in short: as §4
Blood = experiment: Drug metabolism in Sprague-Dawley rat blood assessed as 2-(isoquinolinium-2-yl)-3-oxo-3-(phenethylamino)propanoate measured during first 15 mins at 20 mg/kg, iv; format: ADME, organism-based; set-up: dose 20 mg/kg, route intravenous; conditions: in vivo, 0.25 h
In short: (§5)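 Female Sprague Dawley rats (65–70 g, 3 per group) were anesthetized with urethane and given 20 mg/kg in DMSO (25 mg/mL) via the external jugular vein. At 5, 15, 30, 45, 60 and 75 min, eyeball blood was taken into acetonitrile. Brains were removed, washed, homogenized in water plus 5% DMSO/acetonitrile and centrifuged at 4000 rpm for 10 min. Supernatants were analysed by HPLC, with DMSO-injected controls.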

Brain [14] = experiment: Drug metabolism in Sprague-Dawley rat brain assessed as 2-(isoquinolinium-2-yl)-3-oxo-3-(phenethylamino)propanoate at 20 mg/kg, iv; format: ADME, organism-based; set-up: dose 20 mg/kg, route intravenous; conditions: in vivo; in short: as §5
Brain [15] = experiment: Drug metabolism in Sprague-Dawley rat brain assessed as 2-(isoquinolin-2(1H)-yl)-3-oxo-3-(phenethylamino)propanoate at 20 mg/kg, iv; format: ADME, organism-based; set-up: dose 20 mg/kg, route intravenous; conditions: in vivo; in short: as §5
Brain [16] = experiment: Drug distribution in Sprague-Dawley rat brain measured per gram at 20 mg/kg, iv; format: ADME, organism-based; set-up: dose 20 mg/kg, route intravenous; conditions: in vivo; in short: as §5

Structure (SMILES): N/N=C/c1ccc(Cl)cc1
- Selectivity Index (Bos taurus): 1.89e+06
- IC50 [1]: 3.9 nM
- IC50 [2]: 7400 µM

Structure (SMILES): N/N=C/c1ccc([N+](=O)[O-])cc1
- Selectivity Index (Bos taurus): 9500
- IC50 [1]: 49 nM
- IC50 [2]: 380 µM

Structure (SMILES): CCOC(=O)C(C(=O)NCCc1ccccc1)[n+]1ccc2ccccc2c1 (stereo unspecified)
- Selectivity Index (Bos taurus): 12400
- IC50 [1]: 6.2 nM
- IC50 [2]: 77 µM

Further lines, results first:

- K [3]: 0.0217 min⁻¹
- K [4]: 0.0181 min⁻¹
- half-life [5]: 31.9 min
- half-life [6]: 38.2 min
- K [7]: 0.00114 min⁻¹
- K [8]: 0.000561 min⁻¹
- half-life [9]: 608 min
- half-life [10]: 1240 min
- K (Plasma): 6.81 ×10⁻³ /min
- K (Brain [11]): 3.82 ×10⁻³ /min
- half-life [12]: 102 min
- half-life [13]: 181 min
- Drug metabolism (Blood): metabolite_detected
- Drug metabolism (Brain [14]): metabolite_detected
- Drug metabolism (Brain [15]): metabolite_detected
- Drug uptake (Brain [16]): 145.1 µg/g
Structure (SMILES): CCOC(=O)C(C(=O)NCCc1ccccc1)N1C=Cc2ccccc2C1 (stereo unspecified)

- Selectivity Index (Bos taurus): 5400
- IC50 [1]: 66 nM
- IC50 [2]: 360 µM
Structure (SMILES): CCOC(=O)C(C(=O)N/N=C/c1ccc(Cl)cc1)[n+]1ccc2ccccc2c1 (stereo unspecified)

- Selectivity Index (Bos taurus): 1.94e+06
- IC50 [1]: 3.8 nM
- IC50 [2]: 7400 µM
Structure (SMILES): CCOC(=O)C(C(=O)N/N=C/c1ccc([N+](=O)[O-])cc1)[n+]1ccc2ccccc2c1 (stereo unspecified)
